Screening data (PubChem BioAssay)
Shown are actives, neighbours in structure and some others; about 2% of the full set was active somewhere.
NS3 helicase inh: inhibitors of Hepatitis C virus NS3 helicase | inhibition, % at 10.9 µM | 290,000 tested, 0.56% active | NS3 helicase DNA unwinding, Cy5 molecular beacon fluorescence | AID 1800;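 active = inhibition above the mean of all tested compounds plus 3 SD, set per campaign, cut at about 35% in these data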;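 also: 0% = DMSO wells and 100% = thioflavine S control wells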
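Material: hepatitis C virus NS3 helicase domain fragment enzyme; measured by: Cy5 fluorescence, 0 and 60 min reads; control set: DMSO and thioflavine S; incubation: 60 min unwinding reaction at 25 °C after ATP addition; read-out basis: % inhibition from 60/0 min fluorescence ratio, DMSO 0%, thioflavine S 100%; repeats: singlicate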
EBNA-1 inh: blocks EBNA-1 binding to DNA; 300,000 tested, 0.34% active; inhibition, % at 14.8 µM; AID 1950; EBNA-1 DNA binding, fluorescence polarization; in the data active = inhibition above about 28%
ZTA DNA inh: ZTA (EBV) inhibition in EBNA-1 counter-screen | ZTA-DNA binding, fluorescence polarization | inhibition, % at 11 µM | 320,000 tested, 0.15% active; in the data active = inhibition above about 33%
Target sequence (P03206 whole entry, looked up): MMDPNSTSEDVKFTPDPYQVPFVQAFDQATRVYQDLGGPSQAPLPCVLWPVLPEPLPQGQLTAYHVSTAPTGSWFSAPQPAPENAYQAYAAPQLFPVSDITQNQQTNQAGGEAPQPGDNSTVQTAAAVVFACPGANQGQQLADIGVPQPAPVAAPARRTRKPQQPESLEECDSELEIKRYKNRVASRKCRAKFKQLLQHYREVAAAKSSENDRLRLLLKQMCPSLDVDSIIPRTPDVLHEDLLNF
DNA FID counter: displaces DNA intercalator in HCV helicase counter-screen; inhibition, % at 7.9 µM; DNA fluorescent intercalator displacement, fluorescence; 290,000 tested, 0.17% active; in the data active = inhibition above about 37%;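 also: 0% = vehicle and 100% = reference compound; higher means more ethidium bromide displaced from hairpin DNA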
GPR7 antagonist: blocks human GPR7 receptor signaling; P48145; GPR7-expressing cells, fluorescence antagonist assay; inhibition, % at 4.4 µM; 290,000 tested, 1.1% active; in the data active = inhibition above about 16%, passing the limit was not always enough;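 also: cells stimulated with the agonist NPW; 0% = agonist with vehicle and 100% = vehicle without agonist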
Target sequence (P48145 whole entry, looked up): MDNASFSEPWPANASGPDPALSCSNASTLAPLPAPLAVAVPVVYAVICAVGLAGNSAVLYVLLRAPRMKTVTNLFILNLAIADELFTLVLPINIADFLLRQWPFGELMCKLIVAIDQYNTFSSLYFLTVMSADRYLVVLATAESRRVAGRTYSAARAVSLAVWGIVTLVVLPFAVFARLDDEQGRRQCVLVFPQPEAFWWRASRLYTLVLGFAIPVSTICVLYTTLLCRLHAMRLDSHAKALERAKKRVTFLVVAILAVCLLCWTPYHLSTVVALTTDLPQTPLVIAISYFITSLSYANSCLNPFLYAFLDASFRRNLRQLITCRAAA
ZTA inh confirm: EBV ZTA DNA binding inhibition, confirmation; Zta-ZRE DNA binding, fluorescence polarization; inhibition, % at 11.1 µM; shares compounds with ZTA DNA inh; 320 tested, 30% active;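 active = mean inhibition across triplicate runs above the hit threshold derived for the original primary screen, cut at about 33% in these data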;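 also: 0% = Zta with DMSO and 100% = wells lacking Zta protein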
EBNA-1 counter: blocks EBNA-1 DNA binding in ZTA counter-screen; 320 tested, under 10 active; shares compounds with ZTA DNA inh; fluorescence polarization; inhibition, % at 14.8 µM; call rule not given here
An asterisk follows results filed as active; nt = no result given; + = active, no number.

SMILES | NS3 helicase inh | EBNA-1 inh | ZTA DNA inh | DNA FID counter | GPR7 antagonist | ZTA inh confirm | EBNA-1 counter
CCCC(C(=O)Nc1ccncc1)c1ccccc1 (stereo unspecified) | -7.6 | 2.6 | 6.3 | -0.5 | -2.1 | nt | nt
COc1cccc(CN2CCN(S(=O)(=O)c3ccc(Cl)s3)CC2)c1 | 7.7 | -9.8 | 0.2 | -20.1 | 9.6 | nt | nt
COc1cc2c(cc1OC)C(NC(=O)c1ccc(C)cc1)CC2=O (stereo unspecified) | -14.2 | 7.0 | 19.0 | -14.9 | -15.4 | nt | nt
Cn1c(C(=O)N2CCC(C(=O)N3CCN(Cc4ccc5c(c4)OCO5)CC3)CC2)cc2sccc21 | -11.8 | 6.7 | 2.7 | -25.4 | -6.8 | nt | nt
CCCCNC(=O)CC(C(=O)N1CCc2ccccc21)n1ccnc1 (stereo unspecified) | 0.5 | 2.5 | -4.8 | -1.1 | -4.5 | nt | nt
CCOC(=O)c1oc2cc(O)cc(O)c2c(=O)c1OCc1ccccc1 | nt | -6.4 | 7.0 | nt | nt | nt | nt
COc1ccc(CCC(=O)Nc2ccc3c(c2)OCO3)cc1 | 1.4 | -10.5 | -13.2 | -6.5 | 12.8 | nt | nt
Cc1ccc(C(=O)Nc2ccc(C(=O)N/N=C/c3ccncc3)cc2)cc1 | -1.8 | -1.7 | 47.2* | 5.1 | -4.6 | 45.1* | -8.3
C#CCOCCOCCOCCNc1nc(N2CCN(C(=O)[C@H](CCC(=O)O)n3cc(C(N)Cc4ccc(O)cc4)nn3)CC2)nc(N2CCN(C(=O)[C@H](CCC(=O)O)n3cc(C(N)Cc4ccc(O)cc4)nn3)CC2)n1 (stereo partly specified) | 6.8 | 5.7 | 1.5 | -41.3 | -9.3 | nt | nt
Cc1cccc(NC(=O)CCNC(=O)c2ccco2)c1 | 5.0 | 3.2 | 44.4* | -0.8 | -5.7 | 4.1 | -8.7
CCOC(=O)Cn1c(=N)n(CCOc2ccc(OC)cc2)c2ccccc21 | -8.5 | 8.3 | 8.9 | 16.6 | 4.3 | nt | nt
CCN(CC)CCOC(=O)c1ccc(N/C=C(/C#N)c2nc(-c3ccc(OC)c(OC)c3)cs2)cc1 | 11.0 | 2.0 | 73.7* | 8.2 | -16.6 | 50.8* | 19.5
O=C(CNC(=O)Cc1cccc2ccccc12)NCc1ccc(F)cc1 | -3.0 | 9.0 | -20.2 | -19.0 | -7.0 | nt | nt
O=C(NCC1CCCCC1)c1cccc(-c2ccc(O)cc2)c1 | 15.6 | -10.9 | 2.0 | -16.1 | 1.3 | nt | nt
COc1ccc(CCC(=O)Nc2ccc3c(c2)OCCO3)cc1 | 4.5 | 27.2 | 55.0* | 0.1 | 3.0 | 12.1 | 3.2
S=C(NCCN1CCCCC1)Nc1ccccc1 | -4.9 | 13.4 | 8.5 | 6.0 | -4.5 | nt | nt
COc1cccc2c1cc1c(=O)n(CC(=O)NCCCN3CCN(C)CC3)nc(C)n12 | -7.3 | 9.8 | 1.6 | 10.5 | -9.0 | nt | nt
CN(c1ccc(C(=O)NCc2ccncc2)cc1)S(=O)(=O)c1ccc(Cl)cc1 | -1.7 | 6.8 | -12.3 | -17.2 | -3.0 | nt | nt
COc1ccc(Br)cc1C1CC(=O)N2CN(C)CSC2=C1C#N (stereo unspecified) | 35.3 | 2.6 | 6.0 | -33.6 | -10.4 | nt | nt
Nc1nc(Nc2ccccc2F)sc1C(=O)c1ccccc1 | 1.8 | -7.7 | 51.9* | -9.2 | -6.8 | 5.7 | -5.7
O=C(CSc1ncnc2scc(-c3ccccc3)c12)N1CCN(Cc2ccc3c(c2)OCO3)CC1 | -1.1 | 13.8 | 58.8* | -19.8 | 4.0 | 159.6* | 71.9*
CCCN(CCC)C(=O)COc1cc(=O)n(CC)c2ccccc12 | 0.0 | 0.3 | 118.0* | -23.9 | -9.3 | -3.0 | -2.8
Nc1ccc2c(c1)C(=O)C(=O)c1ccccc1-2 | 9.2 | -7.9 | 58.0* | 9.7 | -10.6 | 64.7* | -10.9
CCn1c(CSc2nnc(-c3ccncc3)n2CCOC)nc2cc(C(=O)O)ccc21 | 3.5 | 5.3 | 36.8* | -4.5 | 17.2 | 30.4 | 16.9
COc1ccc(C2=[N+](C)CCn3cccc32)c(OC)c1 | 2.9 | 11.8 | 33.4* | 3.5 | -1.2 | 0.5 | 1.3
SMILES | NS3 helicase inh | EBNA-1 inh | ZTA DNA inh | DNA FID counter | GPR7 antagonist | ZTA inh confirm | EBNA-1 counter
C#CCOCCOCCOCCNc1nc(N2CCN(C(=O)CCCCCCCCCCNC(=O)[C@H]([C@@H](C)CC)n3cc(CCCCN=C(N)N)nn3)CC2)nc(N2CCN(C(=O)CCCCCCCCCCNC(=O)[C@@H]([C@H](C)O)n3cc(C)nn3)CC2)n1 | nt | 4.1 | 67.7* | nt | nt | 61.1* | 0.8
CC1(C)Cc2c(sc(NC(=O)COc3cccc4ccccc34)c2C#N)C(C)(C)N1 | -52.6 | 5.3 | 48.2* | 16.8 | -7.8 | 51.3* | -4.9
CCc1ccc2nc(N(CCCN(C)C)C(=O)c3ccc(S(=O)(=O)N4CCCc5ccccc54)cc3)sc2c1 | -46.7 | 1.9 | 37.3* | 22.6 | 13.2 | 6.7 | -0.2
COc1cccc(NC(=S)N2CCc3cc(OC)c(OC)cc3C2)c1 | 2.9 | -5.4 | 47.9* | -14.1 | -2.8 | -7.7 | -1.9
COc1ccc(Nc2nc(C)nc3c2oc2ccccc23)c(OC)c1 | -13.8 | 0.3 | 39.2* | -25.2 | -10.6 | 23.1 | -4.2
Cc1ccc(C(C(=O)NC2CCCC2)N(Cc2ccc3c(c2)OCO3)C(=O)c2snc(C(N)=O)c2N)cc1 (stereo unspecified) | -6.5 | 5.1 | 56.9* | -21.4 | -4.4 | 0.5 | -9.1
Cc1ccnc(NS(=O)(=O)c2ccc(NS(=O)(=O)c3cc(Cl)ccc3Cl)cc2)n1 | 2.4 | -4.3 | -3.4 | -23.8 | -1.9 | nt | nt
c1ccc(-c2csc3ncnc(N4CCN(Cc5ccc6c(c5)OCO6)CC4)c23)cc1 | -28.6 | -9.3 | -1.9 | -11.1 | 2.2 | nt | nt
Cc1nc2c(-c3ccc(F)cc3)cnn2c(N)c1-c1ccc(F)cc1 | -25.8 | -1.1 | 38.0* | -2.4 | 12.2 | -1.9 | -11.8
CC(Sc1ncn[nH]1)C(=O)Nc1cc(C(F)(F)F)ccc1Cl (stereo unspecified) | nt | nt | 11.8 | nt | nt | nt | nt
COc1ccc(Br)cc1CNc1ccc(O)cc1 | 8.8 | -1.1 | 39.7* | -7.1 | -6.9 | -5.0 | -0.5
S=C(c1cn(CCOc2ccccc2)c2ccccc12)N1CCCC1 | -24.1 | 4.4 | 6.7 | -13.1 | 13.6 | nt | nt
CCNC(=S)Nc1ccc(Oc2ccccc2)cc1 | -3.7 | -4.2 | 12.4 | -1.7 | 12.1 | nt | nt
CCCc1cc(=O)[nH]c(SCC(=O)NCC2COc3ccccc3O2)n1 (stereo unspecified) | nt | nt | -14.2 | nt | nt | nt | nt
CCCCNC(=S)N1CCN(C(c2ccccc2)c2ccccc2)CC1 | -1.8 | 8.8 | 42.7* | -19.8 | -7.0 | 12.2 | 10.4
COc1cccc(=O)c2c(C)n(-c3ccc(C(=O)O)cc3)c(C)c12 | 14.9 | 15.9 | 45.8* | -4.5 | -18.0 | -8.2 | -4.0
CCn1c(CSc2n[nH]c(N)n2)nc2cc(C(=O)O)ccc21 | 6.5 | 15.7 | 34.1* | -3.9 | 4.5 | 39.2* | 18.9
COc1ccc2nc(SCC(=O)Nc3cc(C)on3)c(C#N)cc2c1 | 5.6 | -6.3 | 49.8* | -4.0 | -7.1 | 11.5 | 5.5
